Assay results from ChEMBL document CHEMBL3627612, “Hirsutinolide Series Inhibit Stat3 Activity, Alter GCN1, MAP1B, Hsp105, G6PD, Vimentin, TrxR1, and Importin α-2 Expression, and Induce Antitumor Effects against Human Glioma” (J Med Chem, 2015).
Activity calls are given as the source filed them. The calls are words filed in the database; no cut-off is given here.

Tests used:
[1] = molecular target: RAC-alpha serine/threonine-protein kinase (Homo sapiens) (UniProt P31749); assay: Modulation of Akt phosphorylation in human U251MG cells at 5 uM after 0.5 to 24 hrs by immunoblot analysis; format: cell-based; conditions: U-251
Summary of the method: (§1)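 U251MG cells treated with 5 μM compound for 0–24 h; whole-cell lysates of equal total protein immunoblotted. Controls were 0.025% DMSO-treated cells. Representative of 2–4 independent determinations.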

[2] = Antiproliferative activity against human U251MG cells at 5 uM for 72 hrs by cyquant assay; format: functional; conditions: U-251, 72 h
Summary of the method: (§2)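 CyQuant proliferation assay after 72 h compound exposure of cultured cells; relative viability normalized to DMSO-treated control; IC50 values derived. Glioma lines grown in RPMI or DMEM with 10% FBS and 1% nonessential amino acids.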

[3] = molecular target: T1, Signal transducer and activator of transcription 3 (Homo sapiens, UniProt P40763); assay: Inhibition of Stat3 dimer DNA binding activity in human U251MG cells nuclear extract at 5 uM after 0.5 to 24 hrs by EMSA using radiolabeled probe hSIE; format: cell-based; conditions: U-251
Summary of the method: (§3)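 Sub-confluent U251MG or U373MG cells treated with compound (5 μM for 0–24 h, or 0–5 μM for 1.5 h). Stat3:DNA bands scanned, quantified and plotted against concentration to derive IC50. Controls were 0.025% DMSO.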

SF-295 [4] = assay: Anticlonogenic activity against human SF295 cells for 72 hrs by crystal-violet staining based assay; format: functional, cell-based
[5] = Cytotoxicity against mouse NIH/3T3 cells at 5uM after 72 hrs by cyquant cells; format: cell-based; conditions: nih3t3, 72 h; summary of the method: as §2
[6] = molecular target: T1, Signal transducer and activator of transcription 3; assay: Inhibition of Stat3 activity in human glioma (G22) patient-derived mouse xenograft cells assessed as phosphorylated Stat3 level at 5 uM after 24 hrs by immunoblot analysis
Summary of the method: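 Cultured G22 glioma patient-derived mouse xenograft cells (DMEM, 5–10% heat-inactivated FBS) treated with 5 μM compound for 0–24 h. Whole-cell lysates immunoblotted for pStat3, Stat3, GAPDH.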

[7] = molecular target: T1, Signal transducer and activator of transcription 3; assay: Inhibition of Stat3 dimer DNA binding activity in human U251MG cells nuclear extract at 5 uM by EMSA using radiolabeled probe hSIE; format: cell-based; conditions: U-251, TDE = time-dependent effect; summary of the method: as §3
U-251 [8] = assay: Inhibition of cell migration in human U251MG cells at 5 uM after 19 hrs by wound healing assay; format: functional, cell-based
Summary of the method: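 Scratch assay: sub-confluent U251MG monolayers wounded with pipette tips, treated once with 0–5 μM compound or DMSO, allowed to migrate into the denuded area over 19 h. Imaged at 10× on an inverted microscope.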

SF-295 [9] = assay: Antiproliferative activity against human SF295 cells at 5 uM for 72 hrs by cyquant assay; format: functional, cell-based
[10] = molecular target: T1, Signal transducer and activator of transcription 3; assay: Inhibition of Stat3 dimer DNA binding activity in human U251MG cells nuclear extract after 1.5 hrs by EMSA using radiolabeled probe hSIE
[11] = Antiproliferative activity against human SF295 cells for 72 hrs by cyquant assay; format: functional, cell-based; conditions: SF-295, 72 h; summary of the method: as §2
U-251 [12] = assay: Cytotoxicity against human U251MG cells at 2.5 to 5 uM after 19 hrs; format: functional, cell-based
[13] = molecular target: Signal transducer and activator of transcription 3 (Mus musculus) (UniProt P42227); assay: Inhibition of Stat3 dimer DNA binding activity in mouse NIH3T3/vSrc nuclear extract at 5 uM preincubated for 30 mins followed by addition of radiolabeled probe hSIE for 30 mins by EMSA
[14] = molecular target: Signal transducer and activator of transcription 1/ 3 (Mus musculus) (UniProt P42227+P42225); assay: Inhibition of Stat1:Stat3 dimer DNA binding activity in EGF-stimulated mouse NIH3T3 nuclear extract expressing human EGFR assessed as residual activity at 5 uM preincubated for 30 mins followed by addition of radiolabeled probe hSIE for 30 mins by EMSA; format: cell-free
[15] = Cytotoxicity against mouse NIH/3T3 cells assessed as colony survival at 1 to 5 uM for 72 hrs measured after 1 week by crystal-violet staining based assay; format: cell-based; conditions: nih3t3, 5 µM
Summary of the method: (§4)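 Single-cell seeding at 250 cells per well; cells treated once the next day for 72 h with 0–5 μM compound, then grown until large colonies were visible (NIH3T3 1 week, MDA-MB-231 and U251MG 2 weeks, MCF-7 4 weeks). Colonies stained with crystal violet for 4 h, imaged and counted.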

[16] = molecular target: Mitogen-activated protein kinase; ERK1/ERK2 (Homo sapiens) (UniProt P27361+P28482); assay: Modulation of Erk1/2 phosphorylation in human U251MG cells at 5 uM after 0.5 to 24 hrs by immunoblot analysis; format: cell-based; conditions: U-251
Summary of the method: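 U251MG glioma cells (RPMI or DMEM, 10% FBS, 1% nonessential amino acids) treated with 5 μM compound for 0–24 h; 0.025% DMSO control. Whole-cell lysates of equal total protein immunoblotted for pErk1/2, Erk1/2, pJAK2 and JAK2 with β-actin or GAPDH loading controls. Representative of 2–4 independent determinations.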

[17] = Antiproliferative activity against human Glioma (G10) patient derived xenograft cells at 5 uM after 72 hrs by cyquant assay; format: functional, Glioma cell
U-251 [18] = assay: Anticlonogenic activity against human U251MG cells for 72 hrs measured after 2 weeks by crystal-violet staining based assay; format: functional, cell-based; summary of the method: as §4
[19] = Antiproliferative activity against human U373MG cells for 72 hrs by cyquant assay; format: functional, cell-based, U-373MG ATCC; conditions: U373 MG; summary of the method: as §2
MCF7 = assay: Antiproliferative activity against human MCF7 cells for 72 hrs by cyquant assay; format: functional, cell-based; conditions: MCF7, 72 h; summary of the method: as §2
MDA-MB-231 = assay: Anticlonogenic activity against human MDA-MB-231 cells for 72 hrs measured after 2 weeks by crystal-violet staining based assay; format: functional, cell-based; summary of the method: as §4
[20] = molecular target: Signal transducer and activator of transcription 3 (Mus musculus) (UniProt P42227); assay: Inhibition of EGF-induced Stat3 phosphorylation in mouse NIH3T3 cells expressing human EGFR at 5 uM preincubated for 3 hrs followed by stimulation with 1 ug/ml EGF for 12 mins by immunoblot analysis; format: cell-based
Summary of the method: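 NIH3T3/hEGFR fibroblasts pretreated with or without 5 μM compound for 3 h, then stimulated with 1 μg/ml EGF for 12 min. Whole-cell lysates of equal total protein immunoblotted for phospho and total Stat3, Stat1, Stat5, Erk1/2. Controls were 0.025% DMSO-treated cells. Representative of 2–4 independent determinations.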

Glioma cell [21] = assay: Effect on cell morphology in human Glioma (G22) patient derived xenograft cells assessed as 3D spheroids formation at 5 uM for 24 hrs measured after 48 hrs by inverted fluorescence microscope analysis; format: functional
Summary of the method: (§5)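 G22 patient-derived xenograft glioma cells seeded at 1,000 cells/well in ultra-low-binding round-bottom wells, grown 48 h into 3D spheroids, then treated once with 5 μM compound or DMSO; matrigel added after 24 h. Spheroids imaged at 5× magnification on an inverted fluorescence microscope every 24 h for up to 120 h.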

Glioma cell [22] = assay: Effect on cell morphology in human Glioma (G22) patient derived xenograft cells assessed as cell disaggregation of spheroids at 5 uM for 24 hrs measured after 48 to 96 hrs by inverted fluorescence microscope analysis in presence of matrigel; format: functional; summary of the method: as §5
Glioma cell [23] = assay: Cytotoxicity against human Glioma (G22) patient-derived mouse xenograft cells at 5 uM after 24 hrs by cyquant assay; format: functional, cell-based
U-251 [24] = assay: Effect on PTP1B expression in human U251MG cells at 5 uM after 0.5 to 24 hrs by immunoblot analysis; format: functional, cell-based; summary of the method: as §1
U-251 [25] = assay: Effect on SOCS3 expression in human U251MG cells at 5 uM after 0.5 to 24 hrs by immunoblot analysis; format: functional, cell-based; summary of the method: as §1

Chain of Mitogen-activated protein kinase; ERK1/ERK2 (Homo sapiens) (P27361 whole entry, looked up): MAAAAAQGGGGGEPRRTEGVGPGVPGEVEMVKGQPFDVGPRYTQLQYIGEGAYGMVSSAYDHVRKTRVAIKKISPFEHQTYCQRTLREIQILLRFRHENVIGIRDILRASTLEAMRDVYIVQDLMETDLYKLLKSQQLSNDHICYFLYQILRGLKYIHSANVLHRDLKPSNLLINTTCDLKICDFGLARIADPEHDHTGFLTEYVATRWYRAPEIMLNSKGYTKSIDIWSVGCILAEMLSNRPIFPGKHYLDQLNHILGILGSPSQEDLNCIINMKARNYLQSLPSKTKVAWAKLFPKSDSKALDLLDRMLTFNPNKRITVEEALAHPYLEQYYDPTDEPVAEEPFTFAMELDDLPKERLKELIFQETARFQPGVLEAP
Chain of Mitogen-activated protein kinase; ERK1/ERK2 (Homo sapiens) (P28482 whole entry, looked up): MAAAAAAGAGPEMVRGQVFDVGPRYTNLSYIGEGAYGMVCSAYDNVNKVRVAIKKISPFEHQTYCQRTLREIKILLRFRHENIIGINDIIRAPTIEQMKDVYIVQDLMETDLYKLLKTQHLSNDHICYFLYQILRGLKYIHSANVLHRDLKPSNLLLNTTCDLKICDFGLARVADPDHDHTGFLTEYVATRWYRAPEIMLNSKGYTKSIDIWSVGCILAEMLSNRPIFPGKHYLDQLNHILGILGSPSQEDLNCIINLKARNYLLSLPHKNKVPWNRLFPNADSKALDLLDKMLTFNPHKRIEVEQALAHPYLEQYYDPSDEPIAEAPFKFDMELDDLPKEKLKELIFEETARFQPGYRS
T1 sequence (P40763 whole entry): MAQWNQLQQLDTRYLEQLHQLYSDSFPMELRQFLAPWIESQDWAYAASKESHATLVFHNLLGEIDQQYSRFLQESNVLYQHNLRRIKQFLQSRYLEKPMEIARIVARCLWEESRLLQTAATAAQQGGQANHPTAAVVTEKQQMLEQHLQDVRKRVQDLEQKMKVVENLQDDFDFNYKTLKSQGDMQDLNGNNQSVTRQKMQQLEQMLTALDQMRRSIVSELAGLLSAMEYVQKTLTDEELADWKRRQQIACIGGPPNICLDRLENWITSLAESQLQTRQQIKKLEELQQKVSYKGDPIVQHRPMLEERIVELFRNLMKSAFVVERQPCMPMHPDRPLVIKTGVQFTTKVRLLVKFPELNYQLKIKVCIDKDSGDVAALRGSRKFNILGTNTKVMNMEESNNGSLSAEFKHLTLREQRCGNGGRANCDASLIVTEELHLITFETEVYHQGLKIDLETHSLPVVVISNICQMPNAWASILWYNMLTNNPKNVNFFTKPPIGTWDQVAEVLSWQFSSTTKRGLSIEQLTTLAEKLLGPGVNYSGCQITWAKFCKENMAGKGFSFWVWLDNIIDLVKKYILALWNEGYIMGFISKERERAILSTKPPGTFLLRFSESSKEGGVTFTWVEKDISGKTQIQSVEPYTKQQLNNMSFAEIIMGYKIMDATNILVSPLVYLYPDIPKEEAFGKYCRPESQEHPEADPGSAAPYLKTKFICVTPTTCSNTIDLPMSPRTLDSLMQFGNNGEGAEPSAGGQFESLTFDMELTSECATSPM
Chain of RAC-alpha serine/threonine-protein kinase (Homo sapiens) (P31749 whole entry): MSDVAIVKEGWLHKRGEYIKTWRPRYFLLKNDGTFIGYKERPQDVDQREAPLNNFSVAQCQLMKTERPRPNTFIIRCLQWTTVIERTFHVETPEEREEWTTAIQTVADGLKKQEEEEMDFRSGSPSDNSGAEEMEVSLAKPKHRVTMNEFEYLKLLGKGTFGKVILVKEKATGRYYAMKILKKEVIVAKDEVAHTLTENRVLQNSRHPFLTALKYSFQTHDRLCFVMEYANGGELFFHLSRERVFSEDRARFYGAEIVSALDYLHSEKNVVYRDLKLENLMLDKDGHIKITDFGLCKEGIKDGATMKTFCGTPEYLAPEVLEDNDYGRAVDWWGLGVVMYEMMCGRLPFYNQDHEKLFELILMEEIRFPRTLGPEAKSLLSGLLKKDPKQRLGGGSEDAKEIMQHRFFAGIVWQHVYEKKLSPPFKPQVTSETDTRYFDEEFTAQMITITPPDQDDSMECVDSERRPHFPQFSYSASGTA
Chain of Signal transducer and activator of transcription 3 (Mus musculus) (P42227 whole entry): as the sequence (P40763 whole entry) above, with E760D counted along it

Row | Structure (SMILES) | Activity [1] | inhibition at 5 µM [2] [%] | inhibition [3] | Activity (SF-295 [4]) | Activity [5] | inhibition [6] | inhibition [7] | inhibition (U-251 [8]) | inhibition (SF-295 [9]) | IC50 [10] [µM] | IC50 [11] [µM] | Activity (U-251 [12]) | inhibition [13] | Activity [14] [%] | Activity [15] | Activity [16] | inhibition (INH) [17] [%] | Activity (U-251 [18]) | IC50 [19] [µM] | IC50 (MCF7) [µM] | also measured
1 | C/C=C(\C)C(=O)OCC1=C2/C(=C\[C@@]3(C)CC[C@](O)(O3)[C@H](C)C[C@@H]2O)OC1=O | inactive | 90 | Active | Dose-dependent effect | Non-toxic | inactive | tde | Active | Active | 2.6 | 9.6 | inactive | Active | 18 | Toxic | inactive | 45 | Dose-dependent effect | 6.5 | 4.8 | Activity (MDA-MB-231): Dose-dependent effect; inhibition [20]: Active; Activity (Glioma cell [21]): Active; Activity (Glioma cell [22]): Active; Activity (Glioma cell [23]): Active; Activity (U-251 [24]): inactive; Activity (U-251 [25]): inactive
2 | C/C=C(\C)C(=O)O[C@H]1C[C@@H](C)[C@]2(O)CC[C@](C)(/C=C3/OC(=O)C(COC(C)=O)=C31)O2 | inactive | 90 | Active | Dose-dependent effect | Toxic | inactive | tde | Active | Active | 2.2 | 7.5 | inactive | Active | 67 | Toxic | inactive | 45 | Dose-dependent effect | 3.5 | 10.7 | Activity (MDA-MB-231): Dose-dependent effect; inhibition [20]: Active; Activity (Glioma cell [21]): Active; Activity (Glioma cell [22]): Active; Activity (Glioma cell [23]): Active; Activity (U-251 [24]): inactive; Activity (U-251 [25]): inactive
3 | C/C=C(\C)C(=O)O[C@H]1C[C@@H](C)[C@]2(OC)CC[C@](C)(/C=C3/OC(=O)C(COC(C)=O)=C31)O2 | inactive | 90 | Active | Dose-dependent effect | Toxic | inactive | tde | Active | inactive | 3.2 | 8.2 | inactive | Active | 42 | Toxic | inactive | 45 | Dose-dependent effect | 6.6 | 7.6 | Activity (MDA-MB-231): Dose-dependent effect; inhibition [20]: Active; Activity (Glioma cell [21]): Active; Activity (Glioma cell [22]): Active; Activity (Glioma cell [23]): Active; Activity (U-251 [24]): inactive; Activity (U-251 [25]): inactive
